Measurements taken from the EternaBench riboswitch data.

System: MS2 coat protein
Test: apparent Kd, MS2 coat protein; higher = weaker binding; RNA-MaP array; FMN 200 µM where present
Procedure, shortened: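 Two titrations, one without ligand and one with constant ligand, were run with SNAP-549-labelled MS2 coat protein from 0.7 or 1.5 nM, doubling to 3 µM. The targets were designs transcribed by stalled E. coli RNA polymerase on Illumina sequencing-chip clusters, in 100 mM Tris-HCl pH 7.5, 80 mM KCl, 4 mM MgCl2, BSA, DTT, yeast tRNA and Tween-20. The apparent Kd is the median of filtered per-cluster binding-curve fits, with green signal normalised to red-channel RNA signal and control-cluster median Fmax.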

[1] = designed as: OFF switch for flavin mononucleotide, no ligand
[2] = ligand present: flavin mononucleotide, designed as: OFF switch for flavin mononucleotide
[3] = designed as: ON switch for flavin mononucleotide, no ligand
[4] = ligand present: flavin mononucleotide, designed as: ON switch for flavin mononucleotide

Sequence | apparent Kd [1] [nM] | apparent Kd [2] [nM] | apparent Kd [3] [nM] | apparent Kd [4] [nM]
GGAUAGGACAGAGGAUAUACGUGCUAGAGAUACUAGCAAAAUUUCCUCACAUGAGGAUCACCCAUGUAGAAGGUUGUCCUAUCG | 5.14 | 11.8 |  | 
GGAUAGGACAGAGGAUAUACGUGCUAGAGAUACUAGCAAAUAAUCCUUACAUGAGGAUCACCCAUGUAGAAGGCUGUCCUAUCG | 20.2 | 48 |  | 
GGAUAGGACAGAGGAUAUACGUGCUAGAGCUACUAGCAAAAUUUCCUCACAUGAGGAUCACCCAUGUAGAAGGCUGUCCUAUCG | 15.6 | 463 |  | 
GGAUAGGACAGAGGAUAUGCGUGCUAGAGAUACUAGCAAAAUUUCCUCACAUGAGGAUCACCCAUGUAGAAGGCUGUCCUAUCG | 7.75 | 66.2 |  | 
GGAUAGUGAGGAUAUCGAUGUUAGGAGGAUGAGGUAGGAUGCGAGAAGGCACAUGAGGAUCACCCAUGUAUGGU | 48.8 | 38.8 |  | 
GGAUCAUAUGUUAGGAUAUGCUGGACCUUGGUUCAGCAGAAGGGACAUGAGGAUCACCCAUGUCAUGUCGAUCC | 21 | 22.3 |  | 
GGAUCCAACACAGGAUAUGCUGGACUUUGUCCAGCAGAAGGGUGAAGAACAUGAGGAUCACCCAUGUGGAUCCAUAUAUUUAAU |  |  | 483 | 42.4
GGAUCGAAAGUGAGGAUAUGCUGGUCCUUGGAUCAGCAGAAGGCACAUGAGGAUCACCCAUGUGAUUUCGAUCC | 16.6 | 25 |  | 
GGAUCGAAUGUGAGGAUAUGCUGGUCCUUGGAUCAGCAGAAGGCACAUGAGGAUCACCCAUGUGACUAAGAUCC | 32.7 | 248 |  | 
GGAUCGAGUGUGAGGAUAUACCUAUGGAAACAUAGGUAGAAGGCACAUGAGGAUCACCCAUGUCCUAACGGUCC | 350 | 514 |  | 
GGAUGACAAAGUCAUCCAAUACGAACAUGAGGAUCACCCAUGUAGGAUAUCGUACUCAAAGAGUACGAGAAGGACAUGUGCCUU | 37.6 | 236 |  | 
GGAUGACAAAGUCAUCCAAUACGAACAUGAGGAUCACCCAUGUAGGAUAUGCUACAUGAGGAUCACCAGAAGGACAUGUGCCUU | 123 | 135 |  | 
GGAUGACAAAGUCAUCCAUAACGAACAUGAGGAUCACCCAUGUAGGAUAUGCUACUCAAAGAGUAGCAGAAGGACAUGUGCCUU | 36 | 239 |  | 
GGAUGACAAAGUCAUCCAUUACGAACAUGAGGAUCACCCAUGUAGGAUAUGCUUCACAAAGUGAAGCAGAAGGACAUGUGUCUU | 30.2 | 154 |  | 
GGAUGACAAAGUCAUCCUAAACGAACAUGAGGAUCACCCAUGUAGGAUAUGCUACACAAAGUGUAGCAGAAGGACAUGUGCCUU | 37.1 | 269 |  | 
GGAUGACAAAGUCAUCCUUAACGAACAUGAGGAUCACCCAUGUAGGAUAUGCUACUCAAAGAGUAGCAGAAGGACAUGUGUCUU | 31.1 | 159 |  | 
GGAUUAAUAGCCCACAUGAGGAUCACCCAUGUAGUAUUUUACAAGGAUAUGGUGGGACUUCGUGGCCAGAAGGUGUAAAGGAUC |  |  | 451 | 397
GGAUUAAUAGUCCACAUGAGGAUCACCCAUGUAGUAUUUUGCAAGGAUAUGGUGGGACUUCGUGGCCAGAAGGUGUAAAGGAUC |  |  | 128 | 99.2
GGAUUACAUGAGGAUCACCCAUGUGAGGAUAUCGAUGUCCCUAGCAGCGUGCGGGACUCGAGAAGGCACUUGGA | 47.5 | 248 |  | 
GGAUUACGAGGAUAUCGAUUUUAGUACAUGAGGAUCACCCAUGUUGUCCAGGUCUCGUUUCGAGAAGGCGUGAUUC | 65.1 | 48.7 |  | 
GGAUUUACUGAGGAUAUUGCAUCACCCGACUGAUAAGAAGGCAGAACAUGAGGAUCACCCAUGUGGGUCGUCAA | 21.9 | 28.2 |  | 
GGAUUUGUUCCAAUUUCGGUGAGUAAGGAUAUGCAUGGCAUACAUGAGGAUCACCCAUGUUGUCGGCAGAAGGUGCCACAACGU |  |  | 59.4 | 15.2
GGAUUUUACUAGUUUUCUAAACAUGAGGAUCACCCAUGUUUUUAGGAUAUCAGCGUGAAACACGCUGAGAAGGAAGAACAAUCC | 15.7 | 18.2 |  | 
GGCAAUAUGUAGGAUAUCGUAUCGGAAACGAUACGAGAAGGGCAAACAUGAGGAUCACCCAUGUUCCUUAAGCC | 15 | 17.4 |  | 
GGCAGCGGACAAGGAUAUAAGACGCAGACCAAAUUAGAAGGUGUUAUCUGGCAAUGCGAAAGCAGACAUGAGGAUCACCCAUGU |  |  | 66.3 | 65.1
GGCAUAAACGAGGAUAUCGUAUCGGAAACGAUACGAGAAGGUGUAACAUGAGGAUCACCCAUGUUCCUCAAGCC | 36.7 | 34.8 |  | 
GGCAUACAUGAGGAUCACCCAUGUUCAACCUAGAUAGGAUAUGGGCCUCUUGUAUUAGGCCCAGAAGGAUCUGUAA |  |  | 103 | 29.6
GGCCUACGAGGAUAUCGCUAGCGGGACAUGAGGAUCACCCAUGUGUCGGACCGCGUCAUGCGAGAAGGUGUAAUGA | 17.6 | 18.4 |  | 

Sequence | apparent Kd [1] [nM] | apparent Kd [2] [nM] | apparent Kd [3] [nM] | apparent Kd [4] [nM]
GGCGAACAGGCUAACAUGAGGAUCACCCAUGUGGACUCAUGGUAGGAUAUCGGGAAGGAGGAAACCGAGAAGGGCCGGUGAGCA |  |  | 202 | 43.6
GGCGAACAGGCUAACAUGAGGAUCACCCAUGUGGACUCAUGGUAGGAUAUCGGGAAGGAGGAAACCGAGAAGGGCCGGUGAGCC |  |  | 61 | 34.1
GGCGGAGUAGGAUAUACAUGAGGAUCACCCAUGUAACCUGAUGGCGUAGGUCUUCUAUGUAGAAGGGCUACGCC | 17.4 | 16.7 |  | 
GGCGGGCGAAACAUGAGGAUCACCCAUGUGUUAUAAUUAAUAUAGGAUAUGUUUAUACUUUUUGGGCAGAAGGAUGCGCCUGCC |  |  | 97.8 | 67.5
GGCGGUCGGGAGGAUAUUCGGGCUGUUUGGCUUGGAGAAGGCUCGACAUGAGGAUCACCCAUGUUAGUGUUCUU | 73.9 | 506 |  | 
GGCUACGUUUCGUAGCAGUGUCAUCGAGAAGGCCCUGACAUGAGGAUCACCCAUGUUGUUACAUGGGAGGAUAUCGAUGAUACC |  |  | 12.1 | 5.27
GGCUACGUUUCGUAGCAGUGUCAUCGAGAAGGCCCUGACAUGAGGAUCACCCAUGUUGUUACAUGGGAGGAUAUCGAUGAUACG |  |  | 12.1 | 4.96
GGCUAGGACAGAGGAUAUACGUGCUAGAGAUACUAGCAAAAUUUCCUCACAUGAGGAUCACCCAUGUAGAAGGCUGUCCUAUCG | 18.4 | 458 |  | 
GGGAAACAUGAGGAUCACCCAUGUCAGGAUAUGAUACUAUGUACUUCGGUACAUAGUAUCAGAAGGGACAUCAU | 73.8 | 204 |  | 
GGGAAGUGAGGAUAUGCUGCUCGUCACUUGCGUGAUGAGUAGCAGAAGGUACAUGAGGAUCACCCAUGUAAAAA | 29.6 | 19 |  | 
GGGAGACAUGAGGAUCACCCAUGUGAAAACGUGCGAGGAUAUCUAUGGAAACCAUACUGUAGAGAAGGCGUUUGUC |  |  | 88.4 | 46.6
GGGAGACAUGAGGAUCACCCAUGUGAAAACGUGGCAGGAUAUGCAUGGAAACCAUACUGUGCAGAAGGGCCUUGUC |  |  | 60.5 | 33.1
GGGAGUGGAGGGAAUAACAUGAGGAUCACCCAUGUAUGGGAGAGAAGGCAGGUCGGAGGGCGAUCUGAGGAUAUUUAGACUCCU |  |  | 12.5 | 10.3
GGGCAUAAUACAUGAGGAUCACCCAUGUCAGAAAGGGUAAUCAGAAGGUACUAUUAGAGAAAGAGUAAGGAUAUGAAUAUGCCC |  |  | 973 | 103
GGGCCGUAGUAGAAGGGAUAUACGAUAGGUAUAUCAGGAUAUACAUGAGGAUCACCCAUGUUCUUACAGUGAUAGUCCUCCCUA | 28.4 | 65.8 |  | 
GGGCGGCGAGGAUAUGCAGGGCGGGCGCGCGGGCGCGCGCGACAUGAGGAUCACCCAUGUAGAAGGCGCCGGGC | 19.1 | 129 |  | 
GGGCUCGGAGGAUAUACAAUGGGCCCGGGAAACCGGGCCCUACAUGAGGAUCACCCAUGUAGAAGGUCGGGCUC | 16.4 | 24.8 |  | 
GGGCUCGGUGUGAGGAUAUUGGGUCUGAAAGGGCUCGAGAAGGCACAUGAGGAUCACCCAUGUAAGCUGGGUCU | 42.7 | 37.3 |  | 
GGGCUCGUCGUAAACGACAUGAGGAUCACCCAUGUUGGGCACAGAAGGGCCUUCAUUCGGAUCAGGCAGGAUAUGUAUCUAACA | 5.09 | 5.32 |  | 
GGGUAAAUCGGAGGAUAUCAUGUAAAUACAUGAGGAUCACCCAUGUCGAUGGAGACAUCGGAGAUUGAGAAGGCCGAUGUACCG |  |  | 175 | 9.42
GGGUAACAUGAGGAUCACCCAUGUGAGGAUAUUCUAGGGAUGGAAGCUCGGCCGGCCAGGAGAAGGUACUAAAG | 44 | 48 |  | 
GGGUACAUCGGAGGAUAUCAUGUAAAUACAUGAGGAUCACCCAUGUCAAUGGAGACAUCGGAGAUUGAGAAGGCCGAUGUACCG |  |  | 86.1 | 340
GGGUACAUCGGAGGAUAUCAUGUAAAUACAUGAGGAUCACCCAUGUCGAUGGAGACAUCGGAGAUUGAGAAGGCCGAUGUACAG |  |  | 146 | 8.38
GGGUACAUCGGAGGAUAUCAUGUAAAUACAUGAGGAUCACCCAUGUCGAUGGAGACAUCGGUGAUUGAGAAGGCCGAUGUACCG |  |  | 14.8 | 90
GGGUACAUGAGGAUCACCCAUGUAACGUGGAUAAGCUAUAAUAGAAGGAUAAGAGGAGAUGAGGUAUAGGAUAUAUCAUGGGUG | 42.6 | 17.1 |  | 
GGGUACAUGGGAGGAUAUGGGAUGAUAACAUGAGGAUCACCCAUGUUAAAGAUGCCGAGAGGCAACUAGAAGGCCCAUGUACCG |  |  | 440 | 59.2
GGGUACUAGGGAGGAUAUGGGAAGAUACAUGAGGAUCACCCAUGUUUAAGAAUGCCGAGAGGCAACUAGAAGGCCCUAGUACCU |  |  | 428 | 19.7
